Assay results from different studies.
Each line is one published result; the experiments were not run side by side.
Target: Serine/threonine-protein kinase TAO3 (TAOK3, Homo sapiens, UniProt Q9H2K8)
Residues used in one study (Q9H2K8 1-898): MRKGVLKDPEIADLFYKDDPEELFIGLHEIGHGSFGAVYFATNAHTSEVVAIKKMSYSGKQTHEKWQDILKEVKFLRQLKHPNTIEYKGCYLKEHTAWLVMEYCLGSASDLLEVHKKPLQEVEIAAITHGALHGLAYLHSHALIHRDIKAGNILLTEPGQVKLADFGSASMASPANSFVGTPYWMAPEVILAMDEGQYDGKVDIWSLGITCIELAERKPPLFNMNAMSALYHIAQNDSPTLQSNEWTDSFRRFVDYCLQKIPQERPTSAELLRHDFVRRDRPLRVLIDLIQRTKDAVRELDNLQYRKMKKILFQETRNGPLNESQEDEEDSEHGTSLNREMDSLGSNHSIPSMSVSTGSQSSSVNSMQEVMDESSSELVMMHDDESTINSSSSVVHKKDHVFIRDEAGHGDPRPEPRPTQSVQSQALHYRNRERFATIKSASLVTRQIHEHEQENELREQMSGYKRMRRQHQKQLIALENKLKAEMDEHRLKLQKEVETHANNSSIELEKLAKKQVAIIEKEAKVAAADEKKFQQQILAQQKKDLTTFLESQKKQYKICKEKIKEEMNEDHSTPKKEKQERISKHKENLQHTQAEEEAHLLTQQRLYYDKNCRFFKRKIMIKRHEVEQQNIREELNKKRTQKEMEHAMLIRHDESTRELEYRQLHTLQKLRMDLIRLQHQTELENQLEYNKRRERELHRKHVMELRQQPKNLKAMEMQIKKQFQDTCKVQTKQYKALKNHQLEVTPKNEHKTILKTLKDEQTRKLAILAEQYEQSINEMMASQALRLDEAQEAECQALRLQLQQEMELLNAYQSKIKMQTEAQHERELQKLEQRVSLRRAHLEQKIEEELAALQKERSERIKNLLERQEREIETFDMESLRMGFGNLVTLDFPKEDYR

Structure (SMILES) | assay | conditions | remaining binding [%]
O=C1CCc2cc(Nc3cc(OC4CCOCC4)c([N+](=O)[O-])cc3Cl)ccc2N1 | cell-free assay, competition with immobilised ligand | 1 µM | 81
C[C@H]1CCN(c2nccc(-c3cnn4ncccc34)n2)C1 | binding | 1 µM | 86
COc1ncc2cc3ccccc3nc2c1C#N | cell-free assay, competition with immobilised ligand | 5 µM | 100
O=C(c1ccc(Nc2nccc(-c3cc4ccccc4s3)n2)cc1)N1CCC(N2CCCC2)CC1 | binding, competition with immobilised ligand | 1 µM | 100
CC1=C(C#N)[C@@H](c2ccc3[nH]nc(C)c3c2)C(C#N)=C(c2ccc(Cl)cc2)N1 | cell-free assay, competition with immobilised ligand | 1 µM | 100
CNC(=O)[C@@H]1CC[C@@H](n2c(-c3ccc4cnccc4c3)nc3ccc(C(=O)NCc4cccc(C(N)=O)c4)cc32)C1 | binding, competition with immobilised ligand | 1 µM | 93
c1cnn2ncc(-c3ccnc(N4CCC45COC5)n3)c2c1 | binding | 1 µM | 73
CCN1CCN(Cc2ccc(C(=O)Nc3ccc(C)c(Oc4ccc5c(c4)CC(=O)N5)c3)cc2C(F)(F)F)CC1 | binding, competition with immobilised ligand | 1 µM | 100
N[C@H]1CCN(c2nccc(-c3cnn4ncccc34)n2)C1 | binding | 1 µM | 100
C[C@@H]1CN(c2cc(-c3nn(C)c4ccc(OC5(C)CC5)cc34)ncn2)C[C@H](C)O1 | binding, competition with immobilised ligand | 1 µM | 35
O=C(c1ccc(Nc2ncc(Cl)c(-c3cc4ccccc4s3)n2)cc1)N1CCC(N2CCCC2)CC1 | binding, competition with immobilised ligand | 1 µM | 68
CN(C)c1nccc(-c2cnc3ncccn23)n1 | binding | 1 µM | 68
C[C@@H](c1ccc(-n2cnc3c(N)ncnc32)cc1)N1CCc2nn(C)c(Cc3ccccc3)c2C1=O | binding, competition with immobilised ligand | 0.1 µM | 77
Nc1cnc(N2CCc3cc(S(=O)(=O)Nc4c(F)cc(Cl)cc4F)cc(N4CCCC4=O)c32)nc1 | cell-free assay, competition with immobilised ligand | 1 µM | 70
c1cncc(-c2cccc(Nc3nccc(NC4CCCCC4)n3)c2)c1 | binding, competition with immobilised ligand | 10 µM | 98
O=C(NCC1CCOCC1)c1n[nH]cc1NC(=O)c1c(F)cccc1F | binding, competition with immobilised ligand | 1 µM | 45
CS(=O)(=O)c1cc(C2(NC(=O)c3cncc4c3cnn4-c3ccc(F)cc3)CC2)ccn1 | cell-free assay, competition with immobilised ligand | 1 µM | 97
Cc1cnn2ncc(-c3ccnc(N(C)C)n3)c2c1 | binding | 1 µM | 91
c1ccc(N2CCN(Cc3nc4ccccc4[nH]3)CC2)nc1 | binding, competition with immobilised ligand | 1 µM | 86
CN(C)c1ncc(F)c(-c2cnn3ncccc23)n1 | binding | 1 µM | 78
C[C@H](c1ccnc(Nc2nc3ccc(-c4cc(N(C)C)ncn4)cc3[nH]2)c1)N1CCN(C(=O)CC(F)(F)F)CC1 | cell-free assay, competition with immobilised ligand | 0.1 µM | 41
O=C(NCCCN1CCOCC1)c1ccc(Nc2nccc(-c3cc4ccccc4s3)n2)cc1 | binding, competition with immobilised ligand | 1 µM | 82
